# High-throughput results (PubChem BioAssay)
# Compounds with a hit are over-represented: about 3.5% of the library has one in this group of screens.
# RGS4 pot = RGS4 potentiation or activation; HEK293 M3R/inducible RGS4, carbachol calcium flux Fluo4; stronger effect = lower value; 0.92% of 310,000 active; AID 463111; B-score at 10 µM;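 active means B-score of the integrated calcium signal more than 4 SD below the library mean, with starting fluorescence not abnormally high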;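 further: negative B-score means reduced calcium response which marks RGS4 activation or potentiation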
#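 Test system: HEK293 cells with stable M3R and inducible RGS4; also added: carbachol at ECmax as muscarinic agonist stimulus; schedule: dye loading 30 min 37 °C, buffer rest 30 min RT; technique: kinetic calcium fluorescence imaging with Fluo4-AM dye, 2 µM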
# MrgX1 PAM = allosterically activates human MrgX1 receptor signaling | Q96LB2 | MrgX1-HEK293, Fluo-4 calcium flux, FDSS; stronger effect = higher value | B-score at 10 µM | 0.63% of 310,000 active;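 active means plate-corrected calcium response at least 3 library SD above typical, normal starting fluorescence, not activating the receptor alone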;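 further: compound read alongside a low EC10 to EC30 dose of BAM8-22 agonist; peak minus trough fluorescence over baseline measured at the second addition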
# Target sequence (Q96LB2 whole entry, looked up): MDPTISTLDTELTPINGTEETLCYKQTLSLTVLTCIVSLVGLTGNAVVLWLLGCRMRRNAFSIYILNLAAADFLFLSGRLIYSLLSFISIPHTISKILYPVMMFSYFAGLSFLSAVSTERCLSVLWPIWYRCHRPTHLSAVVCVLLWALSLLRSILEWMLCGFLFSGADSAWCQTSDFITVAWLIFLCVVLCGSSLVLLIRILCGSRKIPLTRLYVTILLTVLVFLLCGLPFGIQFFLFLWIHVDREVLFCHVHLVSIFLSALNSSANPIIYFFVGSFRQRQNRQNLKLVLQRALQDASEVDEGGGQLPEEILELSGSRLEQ
# MrgX1 antagonist = human MrgX1 receptor antagonism, primary screen; B-score at 10 µM; 1.3% of 310,000 active; MRGX1-HEK293 calcium flux, Fluo-4, BAM8-22 antagonism; stronger effect = lower value; AID 588676;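 active means calcium-response B-score plate-corrected more than 3 library SD below zero, starting fluorescence within 5 deviations, no agonist response on first addition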;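 further: peak minus trough fluorescence over baseline after final BAM8-22 challenge near maximal dose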
# RGS4 inh = human RGS4 inhibition | P49798 | HEK293 M3R/RGS4 inducible, Fluo-4 calcium flux; stronger effect = higher value; triggered by carbachol at its EC20 | B-score at 10 µM | 0.45% of 310,000 active | AID 463165;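 active means B-score, a plate-corrected calcium signal, over three deviations above library mean, with baseline fluorescence within five deviations of library mean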;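 further: RGS4 expression induced by doxycycline in cells with stable M3 receptor; B-score is computed from the integrated fluorescence ratio over baseline after carbachol; higher B-score means a larger calcium signal and so more RGS4 inhibition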
# Target sequence (P49798 whole entry, looked up): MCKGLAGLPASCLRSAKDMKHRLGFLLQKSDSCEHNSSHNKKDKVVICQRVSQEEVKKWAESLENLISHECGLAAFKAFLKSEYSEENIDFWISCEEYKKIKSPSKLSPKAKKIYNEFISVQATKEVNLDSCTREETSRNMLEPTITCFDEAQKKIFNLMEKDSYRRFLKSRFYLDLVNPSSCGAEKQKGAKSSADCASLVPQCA
# MrgX1 agonist = agonists of human MrgX1 receptor; B-score at 10 µM; Q96LB2; AID 588627; 0.44% of 310,000 active; MrgX1-HEK293 cells, Fluo-4 calcium fluorescence, agonist mode; stronger effect = higher value;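 active means calcium response B-score plate-corrected fluorescence ratio at least 3 library SD, with starting fluorescence B-score inside 5 SD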
#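 Test system: Stable human MrgX1 HEK293 cell line | Schedule: Overnight plating before 1 h dye loading | Read-out basis: Baseline-normalised fluorescence change ratio, B-scored | Detection: Kinetic calcium dye fluorescence, Fluo-4 NW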
# Numbers without * were called inactive; i = inactive; · = no result given; ! = not confirmed by another sample.
SMILES,RGS4 pot,MrgX1 PAM,MrgX1 antagonist,RGS4 inh,MrgX1 agonist
Cc1nnc(SC(=O)N2c3ccccc3Sc3ccccc32)s1,-7.01*,i,i,i,i
CCN(CC)CCCNC(=O)C1c2ccccc2Oc2ccccc21,-7.33*,i,i,i,i
Clc1ccccc1Cn1nnc2c(Nc3ccccc3)ncnc21,i,i,i,i,i
O=C(O)C(c1ccccc1)N1C(=O)/C(=C/c2cccs2)SC1=S (stereo not drawn),i,i,i,i,i
CCOc1ccc(C2C=C(c3ccc(F)cc3)Nc3ncnn32)cc1 (stereo not drawn),i,8.36*,i,i,i
Cc1cccc(CN2CCC(C(N)=O)CC2)c1,i,i,i,i,i
CC(C)(C)NC(=O)[C@@H]1C[C@@H]2CCCC[C@@H]2CN1C[C@@H](O)[C@H](Cc1ccccc1)NC(=O)[C@H](CC(N)=O)NC(=O)c1ccc2ccccc2n1,i,i,-5.98*!,i,i
CN(C)c1ccc(/C=N/n2c(-c3cccnc3)n[nH]c2=S)cc1,i,i,i,i,i
N/C(=N\OC(=O)c1ccc(Cl)c(Cl)c1)c1cccc(CSc2ccccn2)c1,-7.46*,i,i,i,i
C=CCOC(=O)C1=C[C@H](c2coc3ccccc3c2=O)C[C@H](OCCCCO)O1,i,i,i,i,i
O=C(CCS(=O)(=O)c1ccccc1)OCc1ccc([N+](=O)[O-])cc1,i,i,i,i,i
CCCCCCc1cc2cc(-c3nnc(-c4cc(OC)c(OC)c(OC)c4)o3)c(=O)oc2cc1O,i,i,i,i,79.9*
CC(=O)N1CCN(C2=Nc3cccc4cccc2c34)CC1,i,i,i,i,i
C#CCOCCOCCOCCNc1nc(N2CCN(C(=O)CCCCCCCCCCNC(=O)[C@H]([C@@H](C)CC)n3cc(CCCCN=C(N)N)nn3)CC2)nc(N2CCN(C(=O)CCCCCCCCCCNC(=O)[C@H](CCCCN)n3cc(C)nn3)CC2)n1,·,i,i,·,122*
C#CCOCCOCCOCCNc1nc(N2CCN(C(=O)CCCCCCCCCCNC(=O)[C@H]([C@@H](C)CC)n3cc(CCCCN=C(N)N)nn3)CC2)nc(N2CCN(C(=O)CCCCCCCCCCNC(=O)[C@H](CO)n3cc(CCCCCN)nn3)CC2)n1,·,i,i,·,151*
CC(=O)c1c(C)[nH]c(C(=O)OCC(=O)Nc2sc3c(c2C#N)CCC(C)C3)c1C (stereo not drawn),i,i,i,i,i
COc1cc(-c2nnc3n2CCCCC3)cc(OC)c1OC,i,i,i,i,i
Cn1c(Cc2cccc3ccccc23)nnc1SCc1ccc([N+](=O)[O-])cc1,i,i,-8.59*,i,i
CC(C)C(=O)N1CCN(c2ccccc2NC(=O)COc2ccccc2)CC1,i,i,i,i,i
COc1ccc(-c2nc3ccccc3nc2-c2ccc(OC)cc2)cc1,-7.03*,i,i,i,i
CCOC(=O)c1sc2nc(CSc3ccccc3)nc(N3CCC(C(N)=O)CC3)c2c1C,i,i,i,i,i
Cc1nc2ccccc2n1CCOc1ccccc1,i,i,i,i,i
COC(=O)c1cc(NC(=O)/C=C/c2ccccc2)ccc1O,i,i,i,i,i
CCCOc1cc(N(CC)CC)ccc1/C=C(/C#N)c1nc2ccc(C)cc2[nH]1,i,11.6*,i,i,i
O=C(Nc1cccc(NC(=O)c2ccc(-c3cccc(Br)c3)o2)c1)c1ccco1,-8.95*,i,i,i,i
SMILES,RGS4 pot,MrgX1 PAM,MrgX1 antagonist,RGS4 inh,MrgX1 agonist
O=[N+]([O-])c1cc([N+](=O)[O-])c(Oc2ccc(Cl)c3cccnc23)cc1NN1CCCCC1,i,i,i,i,i
O=C(C1=C(O)C(=O)N(Cc2ccco2)C1c1ccccc1F)c1cccs1 (stereo not drawn),i,i,i,i,i
CC1CCCN(C(=O)c2ccc3c(c2NCCO)C(=O)c2ccccc2C3=O)C1 (stereo not drawn),i,7.97*,i,i,i
CCOc1ccc(S(=O)(=O)n2ccnc2C)cc1,i,i,i,i,i
CCN(CC)CC#CCOC(=O)C(O)(c1ccccc1)C1CCCCC1 (stereo not drawn),-7.02*,i,i,i,i
Cc1ccc(S(=O)(=O)Nn2c(O)c(C=C3N=c4ccccc4=N3)sc2=S)cc1,i,i,-5.28*,i,i
O=C(NCc1ccncc1)/C(=N/O)c1ccccc1,i,i,-5.74*,i,i
Cc1c(NC(=O)COC(=O)Cc2ccc(F)cc2)c(=O)n(-c2ccccc2)n1C,i,i,i,i,i
COc1cc(/C=N/n2cnnc2)ccc1OS(=O)(=O)c1ccccc1[N+](=O)[O-],i,i,-6.61*,i,i
COc1ccc(/C=N\NC(=O)c2ccc(F)cc2)cc1COc1cc(F)ccc1[N+](=O)[O-],-9.85*,i,i,i,i
CC(C)c1ccc(/C=C/C(=O)Nc2ccc(CN3CCOCC3)cc2)cc1,-8.25*,i,i,i,i
C[C@]1(CC/C(=C/CO)CO)[C@H](CO)CC[C@@]23COC(=O)C2=CCC[C@@H]31,·,i,i,·,i
CCc1ccccc1NC(=O)CN(C)C(=O)CSc1nc2cc(Cl)ccc2s1,i,i,i,i,i
COc1ccc(/C=C2\SC(=Nc3ccccc3)NC2=O)cc1,i,i,i,i,i
CCC(C)NCCCCOc1cc(C)cc(C(C)C)c1 (stereo not drawn),-7.35*,i,i,i,i
C/C(=N\O)C(C)(C)Nc1ccc(Cl)cc1,i,i,i,i,43.6*
CC(C)C(O)(C#CCN1CCCC1)c1ccccc1 (stereo not drawn),-7.45*,i,i,i,i
C#CCOCCOCCOCCNc1nc(N2CCN(C(=O)CCCCCCCCCCNC(=O)[C@H]([C@@H](C)CC)n3cc(CCCCCN)nn3)CC2)nc(N2CCN(C(=O)CCCCCCCCCCNC(=O)[C@H]([C@@H](C)CC)n3cc(CCCCN=C(N)N)nn3)CC2)n1,·,i,i,·,80.6*
CC1Oc2ccccc2C(=O)N(CC(=O)c2ccc3c(c2)OCCO3)C1=O (stereo not drawn),i,i,i,i,i
CCOc1ccc(OCC)c(NC(=O)CCn2cccc2)c1,i,i,i,i,i
O=C1/C(=C/c2c[nH]c3ccccc23)CCC/C1=C\c1c[nH]c2ccccc12,i,8.55*,i,i,i
Cc1cc(=O)[nH]c(SCc2nnnn2-c2ccc(Cl)cc2)n1,i,i,i,i,i
CCC(=O)Nc1nc(C)c(-c2csc(Nc3cccc(O)c3)n2)s1,-7.29*,i,-5.4*,i,i
